{"source": "ChEMBL document CHEMBL1143769", "about": "“Ezetimibe analogs with a reorganized azetidinone ring: Design, synthesis, and evaluation of cholesterol absorption inhibitions” (2007)", "key": {"Rattus norvegicus [1]": {"system": "Rattus norvegicus", "experiment": "Decrease in LDL-cholesterol levels in high-cholesterol diet fed Wistar rat at 4 mg/kg/day", "format": "functional", "set-up": "scale not given: the % may be the effect or the level left", "method_in_brief": "(§1)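 Rats fed a high-cholesterol, high-fat diet; drug suspended in 0.5% sodium carboxymethyl cellulose (40 mg/100 ml) and given intragastrically at 4 mg/kg/day. After a 16 h fast, tail blood was collected and serum total cholesterol and LDL-cholesterol measured. 8–18 rats per group; percent change calculated against high-cholesterol-diet animals.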"}, "Rattus norvegicus [2]": {"system": "Rattus norvegicus", "experiment": "Decrease in total cholesterol levels in high-cholesterol diet fed Wistar rat at 4 mg/kg/day", "format": "functional", "set-up": "scale not given: the % may be the effect or the level left", "method_in_brief": "as §1"}}, "data": [{"compound": "O=C1[C@@H](c2ccc(F)cc2)[C@H](c2ccc(O)cc2)N1CC[C@@H](O)c1ccc(F)cc1", "values": [{"measurement": "Activity", "setting": "Rattus norvegicus [1]", "result": -35, "unit": "%"}, {"measurement": "Activity", "setting": "Rattus norvegicus [2]", "result": -18, "unit": "%"}]}, {"compound": "O=C1[C@H](c2ccc(F)cc2)[C@@H](c2ccc(O)cc2)N1CC[C@@H](O)c1ccc(F)cc1", "values": [{"measurement": "Activity", "setting": "Rattus norvegicus [1]", "result": -5, "unit": "%"}, {"measurement": "Activity", "setting": "Rattus norvegicus [2]", "result": -17, "unit": "%"}]}, {"compound": "O=C1[C@@H](c2ccc(F)cc2)[C@H](c2ccc(O)cc2)N1CC[C@H](O)c1ccc(F)cc1", "values": [{"measurement": "Activity", "setting": "Rattus norvegicus [1]", "result": -29, "unit": "%"}, {"measurement": "Activity", "setting": "Rattus norvegicus [2]", "result": -25, "unit": "%"}]}, {"compound": "O=C1[C@H](CC[C@H](O)c2ccc(F)cc2)[C@@H](c2ccc(O)cc2)N1c1ccc(F)cc1", "note": "[EZETIMIBE]", "values": [{"measurement": "Activity", "setting": "Rattus norvegicus [1]", "result": -47, "unit": "%"}, {"measurement": "Activity", "setting": "Rattus norvegicus [2]", "result": -51, "unit": "%"}]}, {"compound": "O=C1[C@H](c2ccc(F)cc2)[C@@H](c2ccc(O)cc2)N1CC[C@H](O)c1ccc(F)cc1", "values": [{"measurement": "Activity", "setting": "Rattus norvegicus [1]", "result": -22, "unit": "%"}, {"measurement": "Activity", "setting": "Rattus norvegicus [2]", "result": -26, "unit": "%"}]}]}
